Source: ChEMBL document CHEMBL3233000, “Cytotoxic ent-kaurane diterpenoids from Isodon wikstroemioides” (J Nat Prod, 2014)

What was measured:
Format in all cases: functional, cell-based
[1] = test system: HL-60; test: Cytotoxicity against human HL60 cells assessed as growth inhibition after 48 hrs by MTS assay; details: HL-60, 48 h
How it was run: (§1)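 Cell lines from ATCC, grown in RPMI-1640 or DMEM with 10% FBS at 37 °C, 5% CO2. Cells seeded, incubated 12 h at 37 °C, then screened at 40 μM for 48 h with MTS read-out. Where growth inhibition reached 50%, retested at 0.064, 0.32, 1.6, 8 and 40 μM in triplicate. Cisplatin and paclitaxel were positive controls. IC50 by Reed and Muench method.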

[2] = test system: SMMC-7721; test: Cytotoxicity against human SMMC7721 cells assessed as growth inhibition after 48 hrs by MTS assay; details: SMMC-7721, 48 h; how it was run: as §1
[3] = test system: A549; test: Cytotoxicity against human A549 cells assessed as growth inhibition after 48 hrs by MTS assay; details: A549, 48 h; how it was run: as §1
[4] = test system: SW480; test: Cytotoxicity against human SW480 cells assessed as growth inhibition after 48 hrs by MTS assay; details: SW480, 48 h; how it was run: as §1
[5] = test system: RAW264.7; test: Inhibition of nitric oxide production in LPS-stimulated mouse RAW264.7 cells after 18 hrs by griess reagent based plate reader analysis; details: RAW264.7, 18 h
How it was run: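 RAW264.7 macrophages seeded at 2 × 10^5 cells/well. Treated with serial dilutions (top concentration 25 μM), then stimulated with LPS 1 μg/mL for 18 h. Supernatant NO measured with Griess reagents, absorbance 550 nm. MG-132 was the positive control. Viability was checked in parallel by MTT (595 nm) to exclude cytotoxic interference.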

[6] = test system: MCF7; test: Cytotoxicity against human MCF7 cells assessed as growth inhibition after 48 hrs by MTS assay; details: MCF7, 48 h; how it was run: as §1

C=C1C(=O)[C@]23[C@H](O)[C@H]1[C@@H](O)C[C@H]2[C@]1(C)CCC[C@](C)(CO)[C@H]1C[C@H]3OC(C)=O
IC50 [1]: > 10 µM | IC50 [2]: > 10 µM | IC50 [3]: > 10 µM | IC50 [4]: 6.9 µM | IC50 [5]: 16.8 µM | IC50 [6]: > 10 µM

C=C1[C@H]2[C@@H](O)[C@@]3([C@H](O)C[C@@H]4[C@@](C)(CO)CCC[C@@]4(C)[C@@H]3C[C@@H]2O)[C@@H]1OC(C)=O [ALBOPILOSIN B]
IC50 [1]: > 10 µM | IC50 [2]: > 10 µM | IC50 [3]: > 10 µM | IC50 [4]: > 10 µM | IC50 [6]: > 10 µM

C=C1C(=O)[C@@]23[C@H](O)C[C@@H]4C(C)(C)CCC[C@@]4(C)[C@@H]2[C@@H](O)[C@H](O)[C@@H]1[C@H]3OC(C)=O [RABDOKUNMIN A]
IC50 [1]: 8.8 µM | IC50 [2]: 5.8 µM | IC50 [3]: > 10 µM | IC50 [4]: 4.7 µM | IC50 [5]: 7.2 µM | IC50 [6]: > 10 µM

C=C1[C@@H]2C[C@H](O)[C@H]3[C@]4(C)[C@@H](OC(C)=O)C[C@H](O)C(C)(C)[C@H]4[C@@H](OC(C)=O)[C@H](OC(C)=O)[C@]3(C2)[C@@H]1O [NERVONIN G]
IC50 [1]: > 10 µM | IC50 [2]: > 10 µM | IC50 [3]: > 10 µM | IC50 [4]: > 10 µM | IC50 [6]: > 10 µM

C=C1C(=O)[C@@]23[C@H](O)C[C@@H]4C(C)(C)[C@H](O)CC[C@@]4(C)[C@@H]2[C@@H](O)[C@H](O)[C@@H]1[C@H]3O
IC50 [1]: > 10 µM | IC50 [2]: > 10 µM | IC50 [3]: > 10 µM | IC50 [4]: > 10 µM | IC50 [6]: > 10 µM

C=C1[C@@H]2C[C@H](OC(C)=O)[C@H]3[C@]4(C)[C@@H](OC(C)=O)C[C@H](O)C(C)(C)[C@H]4C(=O)[C@H](O)[C@]3(C2)[C@@H]1OC(C)=O [ADENANTHIN K]
IC50 [1]: > 10 µM | IC50 [2]: > 10 µM | IC50 [3]: > 10 µM | IC50 [4]: > 10 µM | IC50 [6]: > 10 µM

C=C1C(=O)[C@@]23CC[C@@H]4[C@@](C)(CO)[C@H](O)CC[C@@]4(C)[C@@H]2C[C@H](O)[C@@H]1C3
IC50 [1]: 4.1 µM | IC50 [2]: 4.1 µM | IC50 [3]: 3.7 µM | IC50 [4]: 2.7 µM | IC50 [5]: 4.7 µM | IC50 [6]: 4.8 µM

C=C1C(=O)[C@@]23CC[C@H]4[C@@](C)(CCC[C@]4(C)C=O)[C@@H]2C[C@H](O)[C@@H]1[C@H]3O
IC50 [1]: 3.2 µM | IC50 [2]: 1.4 µM | IC50 [3]: 0.9 µM | IC50 [4]: 1 µM | IC50 [5]: 1.9 µM | IC50 [6]: 1.7 µM

C=C1C(=O)[C@@]23CC(=O)[C@@H]4C(C)(C)CCC[C@@]4(C)[C@@H]2[C@@H](O)C[C@@H]1[C@H]3O
IC50 [1]: 3.1 µM | IC50 [2]: 0.8 µM | IC50 [3]: 1 µM | IC50 [4]: 1 µM | IC50 [5]: 1.1 µM | IC50 [6]: 1.6 µM

C=C1[C@@H]2CC[C@H]3[C@]4(C)CCC(=O)[C@](C)(CO)[C@H]4CC[C@]3(C2)[C@@H]1O
IC50 [1]: > 10 µM | IC50 [2]: > 10 µM | IC50 [3]: > 10 µM | IC50 [4]: > 10 µM | IC50 [6]: > 10 µM

C=C1C(=O)[C@]23[C@H](O)[C@H]1[C@@H](O)C[C@H]2[C@]1(C)CCC[C@](C)(COC(C)=O)[C@H]1C[C@H]3OC(C)=O
IC50 [1]: 2.9 µM | IC50 [2]: 3.5 µM | IC50 [3]: 2.7 µM | IC50 [4]: 0.9 µM | IC50 [5]: 5 µM | IC50 [6]: 1.6 µM

C=C1C(=O)[C@@]23CC[C@@H]4[C@@](C)(CO)CCC[C@@]4(C)[C@@H]2C[C@H](O)[C@@H]1[C@H]3O
IC50 [1]: 8.8 µM | IC50 [2]: 4 µM | IC50 [3]: > 10 µM | IC50 [4]: 4 µM | IC50 [5]: 4.8 µM | IC50 [6]: > 10 µM

C=C1C(=O)[C@@]23[C@H](O)C[C@@H]4[C@@](C)(COC(C)=O)CCC[C@@]4(C)[C@@H]2C[C@H](O)[C@@H]1[C@H]3O [ALBOPILOSIN A]
IC50 [1]: 2 µM | IC50 [2]: 1.4 µM | IC50 [3]: 3.2 µM | IC50 [4]: 0.9 µM | IC50 [5]: 1.9 µM | IC50 [6]: 1.7 µM

C=C1C(=O)[C@]23C[C@H]1[C@@H](O)C[C@H]2[C@]1(C)CCC[C@](C)(CO)[C@H]1C[C@H]3O
IC50 [1]: 3.6 µM | IC50 [2]: 4 µM | IC50 [3]: 4.4 µM | IC50 [4]: 1.4 µM | IC50 [5]: 3.5 µM | IC50 [6]: 4.9 µM

C=C1[C@@H]2C[C@H](OC(C)=O)[C@H]3[C@]4(C)[C@@H](OC(C)=O)C[C@H](O)C(C)(C)[C@H]4C(=O)[C@H](OC(C)=O)[C@]3(C2)[C@@H]1O [ADENANTHIN J]
IC50 [1]: > 10 µM | IC50 [2]: > 10 µM | IC50 [3]: > 10 µM | IC50 [4]: > 10 µM | IC50 [6]: > 10 µM

C=C1C(=O)[C@]23C[C@H]1C[C@H](OC(C)=O)[C@H]2[C@]1(C)[C@@H](OC(C)=O)C[C@H](O)C(C)(C)[C@H]1C(=O)[C@@H]3OC(C)=O [ADENANTHIN]
IC50 [1]: 3.6 µM | IC50 [2]: 4 µM | IC50 [3]: 3.3 µM | IC50 [4]: 2 µM | IC50 [5]: 3.3 µM | IC50 [6]: 2.8 µM

C=C1C(=O)[C@@]23[C@H](O)C[C@@H]4[C@@](C)(CO)CCC[C@@]4(C)[C@@H]2CC[C@@H]1[C@H]3O [EXCISANIN C]
IC50 [1]: 3 µM | IC50 [2]: 2.7 µM | IC50 [3]: 2.1 µM | IC50 [4]: 1.3 µM | IC50 [5]: 1 µM | IC50 [6]: 1.6 µM

C=C1C(=O)[C@]23[C@H](O)[C@H]1[C@@H](O)[C@H](O)[C@H]2[C@]1(C)CCCC(C)(C)[C@H]1C[C@H]3OC(C)=O
IC50 [1]: 8.8 µM | IC50 [2]: 5.8 µM | IC50 [3]: > 10 µM | IC50 [4]: 4.7 µM | IC50 [5]: 7.2 µM | IC50 [6]: > 10 µM

C=C1C(=O)[C@@]23[C@H](O)C[C@@H]4[C@@](C)(CO)[C@H](O)CC[C@@]4(C)[C@@H]2C[C@H](O)[C@@H]1[C@H]3O
IC50 [1]: > 10 µM | IC50 [2]: > 10 µM | IC50 [3]: > 10 µM | IC50 [4]: > 10 µM | IC50 [6]: > 10 µM

C=C1C(=O)[C@@]23CC[C@@H]4[C@@](C)(CO)CCC[C@@]4(C=O)[C@@H]2CC[C@@H]1[C@H]3O
IC50 [1]: > 10 µM | IC50 [2]: > 10 µM | IC50 [3]: > 10 µM | IC50 [4]: > 10 µM | IC50 [5]: 9.9 µM | IC50 [6]: > 10 µM

C=C1C(=O)[C@]23C[C@H]1CC[C@H]2[C@]1(CO)CCC[C@](C)(CO)[C@H]1C[C@H]3O
IC50 [1]: > 10 µM | IC50 [2]: 7.1 µM | IC50 [3]: > 10 µM | IC50 [4]: 4 µM | IC50 [5]: 2.8 µM | IC50 [6]: 7.3 µM

CC(=O)O[C@H]1C(=O)[C@@]2(C)[C@H]([C@H](OC(=O)c3ccccc3)[C@]3(O)C[C@H](OC(=O)[C@H](O)[C@@H](NC(=O)c4ccccc4)c4ccccc4)C(C)=C1C3(C)C)[C@]1(OC(C)=O)CO[C@@H]1C[C@@H]2O [PACLITAXEL]
IC50 [1]: < 0.008 µM | IC50 [2]: < 0.008 µM | IC50 [3]: < 0.008 µM | IC50 [4]: < 0.008 µM | IC50 [6]: < 0.008 µM

C=C1C(=O)[C@@]23[C@H](O)C[C@@H]4C(C)(C)CCC[C@@]4(C)[C@@H]2C[C@H](O)[C@@H]1[C@H]3O [ISOSCOPARIN L]
IC50 [1]: 0.5 µM | IC50 [2]: 1.2 µM | IC50 [3]: 0.8 µM | IC50 [4]: 0.6 µM | IC50 [5]: 0.8 µM | IC50 [6]: 0.4 µM

C=C1C(=O)[C@@]23[C@H](O)C[C@H]4[C@@](C)(CCC[C@]4(C)C=O)[C@@H]2C[C@H](O)[C@@H]1[C@H]3O [MACROCALYXIN C]
IC50 [1]: 3.7 µM | IC50 [2]: 4 µM | IC50 [3]: > 10 µM | IC50 [4]: 2.1 µM | IC50 [5]: 2.7 µM | IC50 [6]: 3.7 µM

C=C1C(=O)[C@@]23C[C@H](O)[C@@H]4C(C)(C)CCC[C@@]4(C)[C@@H]2[C@@H](O)C[C@@H]1[C@H]3O
IC50 [1]: 4.8 µM | IC50 [2]: 5.1 µM | IC50 [3]: 5.1 µM | IC50 [4]: 2.3 µM | IC50 [5]: 2.5 µM | IC50 [6]: 3.7 µM

C=C1C(=O)[C@@]23[C@H](O)C[C@@H]4[C@@](C)(CO)[C@@H](O)CC[C@@]4(C)[C@@H]2CC(=O)[C@@H]1[C@H]3O
IC50 [1]: > 10 µM | IC50 [2]: > 10 µM | IC50 [3]: > 10 µM | IC50 [4]: > 10 µM | IC50 [6]: > 10 µM

C=C1C(=O)[C@@]23[C@H](O)C[C@@H]4[C@@](C)(CO)CCC[C@@]4(C)[C@@H]2[C@@H](O)C[C@@H]1[C@H]3O [RABDOKUNMIN D]
IC50 [1]: > 10 µM | IC50 [2]: > 10 µM | IC50 [3]: > 10 µM | IC50 [4]: > 10 µM | IC50 [6]: > 10 µM

C=C1[C@H]2[C@@H](O)[C@@]3([C@H](O)C[C@@H]4[C@@](C)(CO)CCC[C@@]4(C)[C@@H]3C[C@@H]2O)[C@@H]1O
IC50 [1]: > 10 µM | IC50 [2]: > 10 µM | IC50 [3]: > 10 µM | IC50 [4]: > 10 µM | IC50 [6]: > 10 µM

C=C1C(=O)[C@@]23[C@H](O)C[C@@H]4[C@@](C)(CO)CCC[C@@]4(CO)[C@@H]2C[C@H](O)[C@@H]1[C@H]3O
IC50 [1]: > 10 µM | IC50 [2]: > 10 µM | IC50 [3]: > 10 µM | IC50 [4]: > 10 µM | IC50 [6]: > 10 µM

C=C1[C@@H]2C[C@H](OC(C)=O)[C@H]3[C@]4(C)[C@@H](OC(C)=O)C[C@H](O)C(C)(C)[C@H]4C(=O)[C@H](O)[C@]3(C2)[C@@H]1O [NERVONIN E]
IC50 [1]: > 10 µM | IC50 [2]: > 10 µM | IC50 [3]: > 10 µM | IC50 [4]: > 10 µM | IC50 [6]: > 10 µM
